{"data": "Measured values of several laboratories", "target": "Ankyrin repeat and protein kinase domain-containing protein 1 (ANKK1, Homo sapiens, UniProt Q8NFD2)", "Residues used in one study (Q8NFD2 1-765)": "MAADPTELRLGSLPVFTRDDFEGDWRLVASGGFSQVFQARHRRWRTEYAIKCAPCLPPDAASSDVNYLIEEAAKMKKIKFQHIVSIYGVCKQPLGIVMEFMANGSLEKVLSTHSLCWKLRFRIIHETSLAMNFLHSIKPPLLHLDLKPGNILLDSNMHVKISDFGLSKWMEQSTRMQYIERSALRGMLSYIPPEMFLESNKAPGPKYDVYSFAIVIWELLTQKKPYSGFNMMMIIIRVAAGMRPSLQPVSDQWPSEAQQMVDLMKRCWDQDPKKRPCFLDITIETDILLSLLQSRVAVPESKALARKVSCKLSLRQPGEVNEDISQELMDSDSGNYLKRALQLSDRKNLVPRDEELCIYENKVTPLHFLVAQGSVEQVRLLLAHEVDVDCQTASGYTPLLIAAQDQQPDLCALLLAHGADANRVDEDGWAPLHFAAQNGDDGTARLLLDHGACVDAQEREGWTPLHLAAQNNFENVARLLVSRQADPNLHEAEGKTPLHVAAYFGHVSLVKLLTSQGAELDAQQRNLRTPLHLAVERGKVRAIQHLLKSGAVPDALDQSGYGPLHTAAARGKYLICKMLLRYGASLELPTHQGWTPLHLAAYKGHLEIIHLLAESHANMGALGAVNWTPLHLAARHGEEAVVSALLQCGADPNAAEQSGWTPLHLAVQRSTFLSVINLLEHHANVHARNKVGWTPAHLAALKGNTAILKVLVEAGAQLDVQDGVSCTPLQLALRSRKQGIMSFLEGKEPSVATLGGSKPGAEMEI", "note": "Lines come from different studies, so protocols differ."}
{"SMILES": "C=CC(=O)N1CCC(C(=O)NCC(=O)N2CCN(c3nc(-c4cnc(N)nc4C(F)F)nc(N4CCOCC4)n3)CC2)CC1", "read-out": "binding", "technique": "competition with immobilised ligand", "tested at": "1 µM", "remaining binding [%]": 100}
{"SMILES": "COc1ncc2cc3ccccc3nc2c1C#N", "read-out": "cell-free assay", "technique": "competition with immobilised ligand", "tested at": "5 µM", "remaining binding [%]": 100}
{"SMILES": "Nc1ncc2c(n1)-c1c([nH]c3ccc(C#CC4CC4)cc13)CCCC2", "read-out": "binding", "technique": "competition with immobilised ligand", "tested at": "1 µM", "remaining binding [%]": 85}
{"SMILES": "CN(C)c1nccc(-c2cnn3ncccc23)n1", "read-out": "binding", "tested at": "1 µM", "remaining binding [%]": 100}
{"SMILES": "O=C(Nc1c[nH]nc1C(=O)NC1CCNCC1)c1cc(F)cc(F)c1", "read-out": "binding", "technique": "competition with immobilised ligand", "tested at": "1 µM", "remaining binding [%]": 100}
{"SMILES": "C[C@@H]1CN(c2cc(-c3n[nH]c4ccc(OC5(C)CC5)cc34)ncn2)C[C@H](C)O1", "read-out": "cell-free assay", "technique": "competition with immobilised ligand", "tested at": "0.1 µM", "remaining binding [%]": 79}
{"SMILES": "O=C(c1ccc(Nc2nccc(-c3cc4ccccc4s3)n2)cc1)N1CCC(N2CCCC2)CC1", "read-out": "binding", "technique": "competition with immobilised ligand", "tested at": "1 µM", "remaining binding [%]": 71}
{"SMILES": "C[C@H]1CCN(c2nccc(-c3cnn4ncccc34)n2)C1", "read-out": "binding", "tested at": "1 µM", "remaining binding [%]": 83}
{"SMILES": "c1ccc(N2CCN(Cc3nc4ccccc4[nH]3)CC2)nc1", "read-out": "binding", "technique": "competition with immobilised ligand", "tested at": "1 µM", "remaining binding [%]": 100}
{"SMILES": "F[C@@H]1CCN(c2nccc(-c3cnn4ncccc34)n2)C1", "read-out": "binding", "tested at": "1 µM", "remaining binding [%]": 100}
{"SMILES": "O=c1nc(-c2ccccn2)sc2ccccc12", "read-out": "binding", "technique": "competition with immobilised ligand", "tested at": "1 µM", "remaining binding [%]": 100}
{"SMILES": "COc1cnc(Nc2cccc(S(N)(=O)=O)c2)nc1N1CCN(c2ccccc2)C(=O)C1", "read-out": "binding", "technique": "competition with immobilised ligand", "tested at": "1 µM", "remaining binding [%]": 82}
{"SMILES": "C[C@@]1(Cc2ccc(C#N)cc2)C(=O)N(c2cc(Cl)cc(Cl)c2)c2ncc(C(=O)NC3(c4nc(C5CCC5)no4)CC3)n21", "read-out": "cell-free assay", "technique": "competition with immobilised ligand", "tested at": "1 µM", "remaining binding [%]": 100}
{"SMILES": "C[C@@H](c1ccc(-n2cnc3c(N)ncnc32)cc1)N1CCc2nn(C)c(Cc3ccccc3)c2C1=O", "read-out": "binding", "technique": "competition with immobilised ligand", "tested at": "0.1 µM", "remaining binding [%]": 85}
{"SMILES": "Cc1cnn2ncc(-c3ccnc(N(C)C)n3)c2c1", "read-out": "binding", "tested at": "1 µM", "remaining binding [%]": 100}
{"SMILES": "O=C(c1ccc(Nc2ncc(Cl)c(-c3ccc(Cl)s3)n2)cc1)N1CCC(N2CCCC2)CC1", "read-out": "binding", "technique": "competition with immobilised ligand", "tested at": "1 µM", "remaining binding [%]": 61}
{"SMILES": "N#Cc1ccc(Nc2ccc3[nH]c(=O)[nH]c3c2)c(Cl)c1", "read-out": "cell-free assay", "technique": "competition with immobilised ligand", "tested at": "1 µM", "remaining binding [%]": 100}
{"SMILES": "O=C(NCCCN1CCOCC1)c1ccc(Nc2nccc(-c3cc4ccccc4s3)n2)cc1", "read-out": "binding", "technique": "competition with immobilised ligand", "tested at": "1 µM", "remaining binding [%]": 71}
{"SMILES": "CO[C@@H](C)c1c(Nc2ccc([C@@H](N(C)C(=O)C3CCS(=O)(=O)CC3)C(F)(F)F)cc2)cnc2cc(Cl)nn12", "read-out": "cell-free assay", "technique": "competition with immobilised ligand", "tested at": "1 µM", "remaining binding [%]": 100}
{"SMILES": "c1cnn2ncc(-c3ccnc(N4CCC45COC5)n3)c2c1", "read-out": "binding", "tested at": "1 µM", "remaining binding [%]": 72}
{"SMILES": "CCN1CCN(Cc2ccc(C(=O)Nc3ccc(C)c(Oc4ccc5c(c4)CC(=O)N5)c3)cc2C(F)(F)F)CC1", "read-out": "binding", "technique": "competition with immobilised ligand", "tested at": "1 µM", "remaining binding [%]": 100}
